This passage reports Kd and IC50 results from article PMC10639087 (Science signaling, 2023).

Assay [1] deals with T1, JPT2 (Jupiter microtubule-associated homolog 2) (Homo sapiens, UniProt Q9H910).
T1 sequence (Q9H910 1-190): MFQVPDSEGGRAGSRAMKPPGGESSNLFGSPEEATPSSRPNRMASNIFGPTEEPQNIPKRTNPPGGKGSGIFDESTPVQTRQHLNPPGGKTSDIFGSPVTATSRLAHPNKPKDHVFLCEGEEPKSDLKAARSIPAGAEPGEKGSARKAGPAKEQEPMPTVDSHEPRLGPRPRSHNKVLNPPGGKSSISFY
In words: biolayer interferometry, biotinylated protein on streptavidin sensor. The class given is binding. The procedure, abridged:
(§1)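 Recombinant human protein, expressed in E. coli BL21 Star (DE3) as an N-terminal 6xHis-GST-TEV fusion, was biotinylated (NHS-LC-biotin) and moved into 110 mM KCl, 10 mM NaCl, 20 mM Hepes pH 7.2 with 1% BSA. SAX sensors were equilibrated 30 s, loaded with 70 nM bait for 15 s, and re-equilibrated 60 s. They were exposed to NAADP (1:2 serial dilutions, 500 to 15.6 nM), then dissociated 210 to 300 s.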

The target in assay [2] is T1, JPT2 (Jupiter microtubule-associated homolog 2). In words: […]-NAADP displacement, PVDF filter binding.
The target in assay [3] is T2, LSM12 (like-Sm protein 12) (Homo sapiens, UniProt Q3MHD2). In words: […]-NAADP displacement, PVDF filter binding.
T2 sequence (Q3MHD2 whole entry): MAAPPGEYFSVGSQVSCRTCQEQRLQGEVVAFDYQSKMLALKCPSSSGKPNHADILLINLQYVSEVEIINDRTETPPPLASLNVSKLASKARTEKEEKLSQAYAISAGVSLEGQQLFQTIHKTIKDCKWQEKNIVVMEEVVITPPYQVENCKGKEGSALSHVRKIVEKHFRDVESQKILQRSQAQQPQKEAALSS
Assay [4] concerns the target T2, LSM12 (like-Sm protein 12). In words: biolayer interferometry, biotinylated protein on streptavidin sensor. Format: binding. The procedure, abridged:
as §1
On the technique in general: Biolayer interferometry detects binding as a change in optical thickness at a sensor tip.

Each structure is given as a SMILES string.

The Kd is the free concentration of one partner at which half of the binding sites on the other are occupied at equilibrium, for simple one-to-one binding. A low value points to higher affinity. Usually IC50 stands for the concentration at which inhibition is half-maximal. Lower therefore signals inhibition by little substance. Turning to `NC(=O)c1ccc[n+]([C@@H]2O[C@H](COP(=O)(O)OP(=O)(O)OC[C@H]3O[C@@H](n4cnc5c(N)ncnc54)[C@H](OP(=O)(O)O)[C@@H]3O)[C@@H](O)[C@H]2O)c1` [NADP], the Kd in assay [1] is 52.9 ± 8.6 nM; in assay [4], 126 ± 35.6 nM. Moreover, the IC50 in assay [2] was determined as 15.9 ± 4 nM; in assay [3], 40.3 ± 25 nM.

For `Nc1ncnc2c1ncn2[C@@H]1O[C@H](COP(=O)(O)OP(=O)(O)OC[C@H]2O[C@@H]([n+]3cccc(C(=O)O)c3)[C@H](O)[C@@H]2O)[C@@H](O)[C@H]1OP(=O)(O)O` [NAADP], the Kd in assay [1] stood at 5.71 ± 1.8 nM; in assay [4], 2.03 ± 0.41 nM. The IC50 in assay [2] is 1.09 ± 0.1 nM; in assay [3] it was 0.703 ± 0.1 nM.
